Measurements from ChEMBL document CHEMBL1149756, “Synthesis and antiprotozoal activities of simplified analogs of naphthylisoquinoline alkaloids” (Eur J Med Chem, 2008).
Converted amounts (≈) assume the structure as drawn. The source made the active and inactive calls. The rule behind the calls is not given here.

Legend:
L6 = test: Cytotoxicity against rat L6 cells after 4 days; assay type: cell-based; conditions: L6, 96 h
How it was run: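 Non-infected L6 cells seeded at 2000 cells/well in RPMI 1640, 10% FBS, 2 mM L-glutamine, exposed to serial drug dilutions 4 d at 37 °C, 5% CO₂. […] after 2–4 h. IC50 from sigmoidal inhibition curve; means of at least two independent assays in duplicate.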

Leishmania donovani [1] = test: Antileishmanial activity against Leishmania donovani amastigotes infected in mouse peritoneal macrophages after 96 hrs
Trypanosoma cruzi = test: Antitrypanosomal activity against Trypanosoma cruzi Tulahuen C2C4 trypomastigotes infected in rat L6 cells after 4 days
Leishmania donovani [2] = test: Antileishmanial activity against Leishmania donovani infected in mouse peritoneal macrophages after 96 hrs; assay type: functional, organism-based
How it was run: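 L. donovani amastigotes from axenic culture grown at pH 5.4, 1.2 × 10⁵ per well added to macrophages; free amastigotes removed after 4 h and medium replaced. Compound dilutions added next day, 96 h incubation. Slides methanol-fixed 10 min, stained with 10% Giemsa; infected and non-infected macrophages counted, infection rates versus controls. Means of at least two independent assays in duplicate.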

[3] = Therapeutic index, ratio of IC50 for rat L6 cells to IC50 for Trypanosoma cruzi
Leishmania donovani [4] = test: Antileishmanial activity against Leishmania donovani axenic amastigotes
[5] = Therapeutic index, ratio of IC50 for rat L6 cells to IC50 for Leishmania donovani; assay type: cell-based; conditions: read-out: Ratio IC50
[6] = Therapeutic index, ratio of IC50 for rat L6 cells to IC50 for Trypanosoma cruzi C2C4; assay type: cell-based; conditions: read-out: Ratio IC50

Row | Compound | IC50 (L6) [mg/L] | IC50 (Leishmania donovani [1]) [mg/L] | IC50 (Trypanosoma cruzi) [mg/L] | IC50 (Leishmania donovani [2]) [mg/L] | selectivity ratio [3] | Activity (Leishmania donovani [4]) | selectivity ratio [5] | selectivity ratio [6]
1 | COc1cc([C@@H]2c3cc4c(cc3[C@H](O)[C@H]3COC(=O)[C@H]23)OCO4)cc(OC)c1OC [PODOFILOX] | 0.006 (≈ 0.0145 µM) |  |  |  |  |  |  | 
2 | COc1ccc(-c2ccc(O)cc2CO)c2c1CNC(C)(C)C2 | > 90 | > 30 | > 30 | 3.55 (≈ 11.3 µM) |  |  |  | 
3 | COc1ccc(I)c2c1CN(Cc1ccccc1)C(C)(C)C2 | 30 (≈ 73.7 µM) |  | 5.2 (≈ 12.8 µM) | 3.87 (≈ 9.49 µM) | 5.77 | inactive | 7.8 | 
4 | COc1cc2c(c(OC)c1)C(C)=NC(C)(C)C2 | > 90 | 18.2 (≈ 78 µM) | 44.8 (≈ 192 µM) | 4.06 (≈ 17.4 µM) |  |  | > 22.2 | 
5 | COc1cc(OC)c(-c2ccc(O)cc2)c2c1CNC(C)(C)C2 | 28.2 (≈ 90 µM) | 12.8 (≈ 40.7 µM) | 45.2 (≈ 144 µM) | > 5 |  |  |  | 
6 | COc1cc(OC)c2c(c1I)CC(C)(C)NC2 | 33.2 (≈ 95.6 µM) | > 10 | 37.7 (≈ 109 µM) | 0.463 (≈ 1.33 µM) |  |  |  | 
7 | COc1ccc(-c2c(OC)cc(OC)c3c2CC(C)(C)N=C3C)cc1 | 43.4 (≈ 128 µM) | > 30 | 3.6 (≈ 10.6 µM) | > 5 | 12.1 |  |  | 
8 | COc1cccc2c1CNC(C)(C)C2 | > 90 |  | 33 (≈ 173 µM) | > 5 |  | inactive |  | 
9 | COc1cc(OC)c2c(c1Br)CC(C)(C)NC2 | > 90 | > 10 | 40.7 (≈ 136 µM) | 0.628 (≈ 2.09 µM) |  |  |  | 
10 | COc1cc(OC)c(-c2ccc(O)c3ccccc23)c2c1CNC(C)(C)C2 | 8.4 (≈ 23.1 µM) | 5.2 (≈ 14.3 µM) | 5.5 (≈ 15.1 µM) | 0.349 (≈ 0.96 µM) | 1.53 |  | 24.1 | 1.62
11 | COc1cc(OC)c2c(c1Br)CC(C)(C)N=C2C | 57.5 (≈ 184 µM) | 18.9 (≈ 60.5 µM) | 19.8 (≈ 63.4 µM) | 0.377 (≈ 1.21 µM) |  |  | 152 | 
12 | O=C(Cn1ccnc1[N+](=O)[O-])NCc1ccccc1 [BENZNIDAZOLE] |  |  | 0.25 (≈ 0.961 µM) |  | > 360 |  |  | 
13 | COc1ccc(I)c2c1CNC(C)(C)C2 | 83.9 (≈ 265 µM) |  | 10 (≈ 31.5 µM) | 0.341 (≈ 1.08 µM) |  | inactive |  | 
14 | COc1cc(O)cc2c1CN(Cc1ccccc1)C(C)(C)C2 | 79.6 (≈ 268 µM) | 30 (≈ 101 µM) | 22.7 (≈ 76.3 µM) | 0.521 (≈ 1.75 µM) |  |  | 153 | 
15 | COc1cc2c(c(OC)c1)CN(Cc1ccccc1)C(C)(C)C2 | > 90 | > 10 | 20.1 (≈ 64.5 µM) | 1.4 (≈ 4.48 µM) |  |  | > 64.5 | 
16 | COc1cc2c(c(OC)c1)CNC(C)(C)C2 | > 90 | > 30 | > 90 | 3.46 (≈ 15.6 µM) |  |  |  | 
17 | COc1cc(OS(=O)(=O)C(F)(F)F)cc2c1CN(Cc1ccccc1)C(C)(C)C2 | > 90 |  | 44.8 (≈ 104 µM) | 4.67 (≈ 10.9 µM) |  | inactive | > 19.2 | 
18 | COc1cc2c(c(OC)c1)C=NC(C)(C)C2 | > 90 | 18.3 (≈ 83.5 µM) | 59.1 (≈ 270 µM) | > 5 |  |  |  | 
19 | COc1cc(OC)c2c(c1I)CC(C)(C)N(Cc1ccccc1)C2 | 66 (≈ 151 µM) | 2.4 (≈ 5.49 µM) | 3.7 (≈ 8.46 µM) | 1.02 (≈ 2.34 µM) | 17.8 |  | 64.5 | 27.5
20 | COc1cc(OC)c2c(c1Br)CC(C)(C)N(Cc1ccccc1)C2 | 84.8 (≈ 217 µM) | 4.2 (≈ 10.8 µM) | 5.8 (≈ 14.9 µM) | 0.424 (≈ 1.09 µM) | 14.6 |  | 200 | 20.2
21 | CCN(CC)CCCC(C)Nc1ccnc2cc(Cl)ccc12 (centres undefined) [CHLOROQUINE] |  |  |  | 0.23 (≈ 0.719 µM) |  |  | 1090 | 
